Laboratory results reported in ChEMBL document CHEMBL5303300, “EUbOPEN Chemogenomics Library - Multiplex” (2023).
Where “and” joins values, the source holds several entries; their conditions need not be identical. Equal entries are not always repeated.

How the values were obtained:
HEK-293T = assay: Multiplex assay against HEK293T; assay type: toxicity, cell-based; settings: human, number of replicates 2
How it was run: (§1)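 Live cells were stained at seeding with Hoechst33342, BioTracker Green Microtubule Cytoskeleton Dye, MitoTracker Red and Annexin V Alexa Fluor 680. Following compound addition, they were imaged on a CQ1 microscope at 37°C and 5% CO2 and gated by CellPathfinder machine learning into Hoechst high-intensity objects or normal cells, with normal cells split into healthy, pyknosed or fragmented nuclei and pyknosed cells into mitotic or apoptotic. Tubulin, mitochondrial-mass and membrane-permeability phenotypes are per cents of healthy-nucleus cells.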

U2OS = assay: Multiplex assay against U2OS; assay type: toxicity, cell-based; settings: human, number of replicates 2; how it was run: as §1
[1] = 24 h, 1 µM, compound concentration 1 uM
[2] = 24 h, 10 µM, compound concentration 10 uM
[3] = 48 h, 1 µM, compound concentration 1 uM
[4] = 48 h, 10 µM, compound concentration 10 uM
[5] = 12 h, 1 µM, compound concentration 1 uM
[6] = 12 h, 10 µM, compound concentration 10 uM

Question: For `COc1ccccc1-c1cc(Nc2cccc(CS(N)(=O)=O)c2)ncn1`, which “Population Mitochondria Different-Phenotype (%)” value (HEK-293T; [1]) is on record?
Answer: The value was 4% and 5%.

Question: What about the “Population Mitotic Cells (%)” value (HEK-293T; [1]) of the same molecule?
Answer: Its value is 64% and 65%.

Question: And the “Population Normal (%)” value (HEK-293T; [1])?
Answer: The value was 93% and 91%.

Question: What about the “Population Pyknosed Nuclei (%)” value (HEK-293T; [1]) of the same molecule?
Answer: The value was 7%.

Question: What about the “Population Tubulin-Different-Phenotype (%)” value (HEK-293T; [1]) of the same molecule?
Answer: Its value is 36%.

Question: What about the “Total Cell Count” value (HEK-293T; [1]) of the same molecule?
Answer: Its value is 1151 and 990.

Question: What about the “Population Apoptotic (%)” value (HEK-293T; [2]) of the same molecule?
Answer: The value was 47% and 40%.

Question: What about the “Population Fragmented Nuclei (%)” value (HEK-293T; [2]) of the same molecule?
Answer: Its value is 2% and 1%.

Question: What about the “Population Healthy Nuclei (%)” value (HEK-293T; [2]) of the same molecule?
Answer: Its value is 90%.

Question: And the “Population Hoechst High Intensity Objects (%)” value (HEK-293T; [2])?
Answer: Its value is 4% and 5%.

Question: What about the “Population Membrane Permeable-Phenotype (%)” value (HEK-293T; [2]) of the same molecule?
Answer: Its value is 5% and 6%.

Question: What about the “Population Mitochondria Different-Phenotype (%)” value (HEK-293T; [2]) of the same molecule?
Answer: The value was 20% and 19%.

Question: And the “Population Mitotic Cells (%)” value (HEK-293T; [2])?
Answer: The value was 52% and 60%.

Question: What about the “Population Normal (%)” value (HEK-293T; [2]) of the same molecule?
Answer: The value was 95% and 94%.

Question: And the “Population Pyknosed Nuclei (%)” value (HEK-293T; [2])?
Answer: The value was 6% and 7%.

Question: What about the “Population Tubulin-Different-Phenotype (%)” value (HEK-293T; [2]) of the same molecule?
Answer: The value was 69% and 75%.

Question: What about the “Total Cell Count” value (HEK-293T; [2]) of the same molecule?
Answer: The value was 861 and 783.

Question: And the “Population Apoptotic (%)” value (HEK-293T; [3])?
Answer: Its value is 11% and 13%.

Question: And the “Population Fragmented Nuclei (%)” value (HEK-293T; [3])?
Answer: Its value is 11% and 8%.

Question: And the “Population Healthy Nuclei (%)” value (HEK-293T; [3])?
Answer: Its value is 85% and 88%.

Question: What about the “Population Hoechst High Intensity Objects (%)” value (HEK-293T; [3]) of the same molecule?
Answer: The value was 8% and 9%.

Question: What about the “Population Membrane Permeable-Phenotype (%)” value (HEK-293T; [3]) of the same molecule?
Answer: The value was 5% and 3%.

Question: And the “Population Mitochondria Different-Phenotype (%)” value (HEK-293T; [3])?
Answer: Its value is 0%.

Question: And the “Population Mitotic Cells (%)” value (HEK-293T; [3])?
Answer: Its value is 88% and 86%.

Question: What about the “Population Normal (%)” value (HEK-293T; [3]) of the same molecule?
Answer: The value was 91% and 90%.

Question: What about the “Population Pyknosed Nuclei (%)” value (HEK-293T; [3]) of the same molecule?
Answer: The value was 3%.

Question: What about the “Population Tubulin-Different-Phenotype (%)” value (HEK-293T; [3]) of the same molecule?
Answer: The value was 15% and 16%.

Question: What about the “Total Cell Count” value (HEK-293T; [3]) of the same molecule?
Answer: Its value is 2772 and 2160.

Question: What about the “Population Apoptotic (%)” value (HEK-293T; [4]) of the same molecule?
Answer: The value was 34% and 35%.

Question: What about the “Population Fragmented Nuclei (%)” value (HEK-293T; [4]) of the same molecule?
Answer: The value was 8% and 5%.

Question: What about the “Population Healthy Nuclei (%)” value (HEK-293T; [4]) of the same molecule?
Answer: Its value is 86% and 90%.

Question: What about the “Population Hoechst High Intensity Objects (%)” value (HEK-293T; [4]) of the same molecule?
Answer: The value was 6%.

Question: What about the “Population Membrane Permeable-Phenotype (%)” value (HEK-293T; [4]) of the same molecule?
Answer: The value was 3%.

Question: And the “Population Mitochondria Different-Phenotype (%)” value (HEK-293T; [4])?
Answer: The value was 7% and 8%.

Question: What about the “Population Mitotic Cells (%)” value (HEK-293T; [4]) of the same molecule?
Answer: The value was 65% and 64%.

Question: And the “Population Normal (%)” value (HEK-293T; [4])?
Answer: The value was 93%.

Question: What about the “Population Pyknosed Nuclei (%)” value (HEK-293T; [4]) of the same molecule?
Answer: The value was 4% and 3%.

Question: And the “Population Tubulin-Different-Phenotype (%)” value (HEK-293T; [4])?
Answer: Its value is 51% and 50%.

Question: And the “Total Cell Count” value (HEK-293T; [4])?
Answer: Its value is 1254 and 1055.

Question: What about the “Population Apoptotic (%)” value (U2OS; [5]) of the same molecule?
Answer: Its value is 75% and 86%.

Question: And the “Population Fragmented Nuclei (%)” value (U2OS; [5])?
Answer: Its value is 13% and 5%.

Question: What about the “Population Healthy Nuclei (%)” value (U2OS; [5]) of the same molecule?
Answer: The value was 75% and 84%.

Question: And the “Population Hoechst High Intensity Objects (%)” value (U2OS; [5])?
Answer: Its value is 0%.

Question: And the “Population Membrane Permeable-Phenotype (%)” value (U2OS; [5])?
Answer: The value was 7% and 3%.

Question: What about the “Population Mitochondria Different-Phenotype (%)” value (U2OS; [5]) of the same molecule?
Answer: Its value is 0% and 1%.

Question: And the “Population Mitotic Cells (%)” value (U2OS; [5])?
Answer: The value was 25% and 13%.

Question: What about the “Population Normal (%)” value (U2OS; [5]) of the same molecule?
Answer: The value was 100%.

Question: And the “Population Pyknosed Nuclei (%)” value (U2OS; [5])?
Answer: Its value is 11% and 10%.

Question: And the “Population Tubulin-Different-Phenotype (%)” value (U2OS; [5])?
Answer: The value was 62% and 80%.

Question: What about the “Population Apoptotic (%)” value (U2OS; [6]) of the same molecule?
Answer: The value was 63% and 66%.

Question: And the “Population Healthy Nuclei (%)” value (U2OS; [6])?
Answer: Its value is 82% and 50%.

Question: And the “Population Hoechst High Intensity Objects (%)” value (U2OS; [6])?
Answer: The value was 0%.

Question: What about the “Population Mitochondria Different-Phenotype (%)” value (U2OS; [6]) of the same molecule?
Answer: Its value is 1% and 0%.

Question: And the “Population Mitotic Cells (%)” value (U2OS; [6])?
Answer: Its value is 36% and 33%.

Question: What about the “Population Normal (%)” value (U2OS; [6]) of the same molecule?
Answer: Its value is 100%.

Question: What about the “Population Pyknosed Nuclei (%)” value (U2OS; [6]) of the same molecule?
Answer: Its value is 12% and 13%.

Question: And the “Population Tubulin-Different-Phenotype (%)” value (U2OS; [6])?
Answer: Its value is 72% and 34%.

Question: And the “Population Apoptotic (%)” value (U2OS; [1])?
Answer: Its value is 80% and 86%.

Question: What about the “Population Healthy Nuclei (%)” value (U2OS; [1]) of the same molecule?
Answer: The value was 70% and 88%.

Question: What about the “Population Hoechst High Intensity Objects (%)” value (U2OS; [1]) of the same molecule?
Answer: The value was 0%.

Question: What about the “Population Membrane Permeable-Phenotype (%)” value (U2OS; [1]) of the same molecule?
Answer: Its value is 2% and 1%.

Question: And the “Population Mitochondria Different-Phenotype (%)” value (U2OS; [1])?
Answer: Its value is 2% and 0%.

Question: What about the “Population Mitotic Cells (%)” value (U2OS; [1]) of the same molecule?
Answer: Its value is 20% and 13%.

Question: And the “Population Normal (%)” value (U2OS; [1])?
Answer: Its value is 100%.

Question: And the “Population Pyknosed Nuclei (%)” value (U2OS; [1])?
Answer: The value was 8% and 7%.

Question: And the “Population Tubulin-Different-Phenotype (%)” value (U2OS; [1])?
Answer: Its value is 51% and 77%.

Question: And the “Population Apoptotic (%)” value (U2OS; [2])?
Answer: The value was 80%.

Question: And the “Population Healthy Nuclei (%)” value (U2OS; [2])?
Answer: The value was 79% and 62%.

Question: And the “Population Hoechst High Intensity Objects (%)” value (U2OS; [2])?
Answer: Its value is 0%.

Question: And the “Population Mitochondria Different-Phenotype (%)” value (U2OS; [2])?
Answer: Its value is 1% and 11%.

Question: And the “Population Mitotic Cells (%)” value (U2OS; [2])?
Answer: The value was 19% and 20%.

Question: And the “Population Normal (%)” value (U2OS; [2])?
Answer: The value was 100%.

Question: And the “Population Pyknosed Nuclei (%)” value (U2OS; [2])?
Answer: The value was 16% and 18%.

Question: And the “Population Tubulin-Different-Phenotype (%)” value (U2OS; [2])?
Answer: Its value is 76% and 50%.

Question: What about the “Population Apoptotic (%)” value (U2OS; [3]) of the same molecule?
Answer: Its value is 75% and 83%.

Question: And the “Population Fragmented Nuclei (%)” value (U2OS; [3])?
Answer: Its value is 13% and 4%.

Question: What about the “Population Healthy Nuclei (%)” value (U2OS; [3]) of the same molecule?
Answer: Its value is 77% and 88%.

Question: And the “Population Hoechst High Intensity Objects (%)” value (U2OS; [3])?
Answer: The value was 0%.

Question: What about the “Population Membrane Permeable-Phenotype (%)” value (U2OS; [3]) of the same molecule?
Answer: Its value is 8% and 1%.

Question: And the “Population Mitochondria Different-Phenotype (%)” value (U2OS; [3])?
Answer: The value was 0%.

Question: What about the “Population Mitotic Cells (%)” value (U2OS; [3]) of the same molecule?
Answer: Its value is 25% and 16%.

Question: What about the “Population Normal (%)” value (U2OS; [3]) of the same molecule?
Answer: Its value is 100%.

Question: What about the “Population Pyknosed Nuclei (%)” value (U2OS; [3]) of the same molecule?
Answer: Its value is 9% and 7%.

Question: And the “Population Tubulin-Different-Phenotype (%)” value (U2OS; [3])?
Answer: The value was 75% and 78%.

Question: What about the “Population Apoptotic (%)” value (U2OS; [4]) of the same molecule?
Answer: Its value is 66% and 77%.

Question: And the “Population Fragmented Nuclei (%)” value (U2OS; [4])?
Answer: Its value is 18% and 7%.

Question: And the “Population Healthy Nuclei (%)” value (U2OS; [4])?
Answer: Its value is 60% and 73%.

Question: What about the “Population Hoechst High Intensity Objects (%)” value (U2OS; [4]) of the same molecule?
Answer: The value was 0%.

Question: What about the “Population Membrane Permeable-Phenotype (%)” value (U2OS; [4]) of the same molecule?
Answer: The value was 8% and 6%.

Question: And the “Population Mitochondria Different-Phenotype (%)” value (U2OS; [4])?
Answer: Its value is 6% and 3%.

Question: And the “Population Mitotic Cells (%)” value (U2OS; [4])?
Answer: Its value is 33% and 22%.

Question: What about the “Population Normal (%)” value (U2OS; [4]) of the same molecule?
Answer: Its value is 100%.

Question: What about the “Population Pyknosed Nuclei (%)” value (U2OS; [4]) of the same molecule?
Answer: The value was 20% and 18%.

Question: And the “Population Tubulin-Different-Phenotype (%)” value (U2OS; [4])?
Answer: Its value is 55% and 73%.
